# Published values gathered from unrelated publications.
# Compare with care: the assays were run in different laboratories.
# Target: Cyclin-G-associated kinase (GAK, Homo sapiens, UniProt O14976)
# Residues used in one study (O14976 1-1311): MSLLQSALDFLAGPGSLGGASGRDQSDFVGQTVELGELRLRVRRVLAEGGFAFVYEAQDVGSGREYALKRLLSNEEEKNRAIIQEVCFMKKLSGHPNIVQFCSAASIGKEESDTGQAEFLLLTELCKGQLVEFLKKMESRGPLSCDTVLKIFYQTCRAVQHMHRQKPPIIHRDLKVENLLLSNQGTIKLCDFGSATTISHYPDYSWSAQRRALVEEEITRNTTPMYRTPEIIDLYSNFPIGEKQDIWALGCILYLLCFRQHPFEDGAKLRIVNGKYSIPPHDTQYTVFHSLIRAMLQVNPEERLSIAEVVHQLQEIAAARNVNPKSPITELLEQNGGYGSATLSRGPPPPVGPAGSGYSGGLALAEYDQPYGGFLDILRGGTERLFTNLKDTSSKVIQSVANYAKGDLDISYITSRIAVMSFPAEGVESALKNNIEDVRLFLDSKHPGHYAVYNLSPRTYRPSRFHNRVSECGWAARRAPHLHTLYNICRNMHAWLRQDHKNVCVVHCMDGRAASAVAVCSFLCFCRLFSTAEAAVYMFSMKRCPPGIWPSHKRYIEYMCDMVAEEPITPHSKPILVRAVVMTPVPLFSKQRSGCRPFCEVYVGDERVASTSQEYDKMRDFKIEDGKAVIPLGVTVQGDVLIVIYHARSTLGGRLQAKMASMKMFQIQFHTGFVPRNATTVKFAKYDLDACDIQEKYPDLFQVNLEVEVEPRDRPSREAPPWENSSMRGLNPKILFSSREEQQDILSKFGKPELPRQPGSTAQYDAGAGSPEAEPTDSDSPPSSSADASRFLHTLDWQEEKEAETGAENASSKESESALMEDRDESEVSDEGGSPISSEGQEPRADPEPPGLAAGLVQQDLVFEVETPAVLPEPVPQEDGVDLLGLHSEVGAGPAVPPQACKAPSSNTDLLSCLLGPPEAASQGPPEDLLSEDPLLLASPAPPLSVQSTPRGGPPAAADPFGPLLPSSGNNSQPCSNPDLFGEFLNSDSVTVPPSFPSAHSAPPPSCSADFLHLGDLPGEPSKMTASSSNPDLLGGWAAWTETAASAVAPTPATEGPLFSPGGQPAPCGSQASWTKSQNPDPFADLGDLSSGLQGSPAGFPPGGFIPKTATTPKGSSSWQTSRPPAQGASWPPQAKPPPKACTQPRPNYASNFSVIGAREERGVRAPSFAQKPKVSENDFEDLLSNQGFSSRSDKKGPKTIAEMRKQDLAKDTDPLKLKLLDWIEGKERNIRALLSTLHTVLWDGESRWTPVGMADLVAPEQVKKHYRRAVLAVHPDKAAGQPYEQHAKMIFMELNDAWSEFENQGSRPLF
SMILES,effect on,mode,technique,tested at,quantity,result
CC(C)S(=O)(=O)c1ccc2nccc(Nc3ccc4sc(C5CCCC5)nc4c3)c2c1,enzyme activity,inhibitor,,1 µM,activity vs control,101%
C#Cc1cc(-c2cc(Nc3nc(N[C@@H](C)c4ccc(F)cn4)ncc3Cl)n[nH]2)ccc1C=O,enzyme activity,inhibitor,,0.2 µM,inhibition,18.7%
Cc1ccc(NC(=O)c2ccnc(C(F)(F)F)c2)cc1-c1cc(OCCO)nc(N2CCOCC2)c1,binding,,competition with immobilised ligand,1 µM,remaining binding,95%
C1=C/COCc2cc(ccc2OCCN2CCCC2)Nc2nccc(n2)-c2cccc(c2)COC/1,binding,,,0.1 µM,remaining binding,31%
CCCCC(=O)Nc1ccc(-c2ccc3ncn(CCC)c(=O)c3c2)cn1,binding,,competition with immobilised ligand,0.5 µM,remaining binding,100%
CO[C@@H]1[C@H](N(C)C(=O)c2ccccc2)C[C@H]2O[C@]1(C)n1c3ccccc3c3c4c(c5c6ccccc6n2c5c31)C(=O)NC4,enzyme activity,inhibitor,,1 µM,inhibition,74%
Cc1cc(O)c(-c2ccc([C@@H](C)CN(C)C)cc2)c2c1[nH]c(=O)c1sccc12,enzyme activity,inhibitor,,0.1 µM,inhibition,0.133%
C=CC(=O)N1CCC([C@@H]2CCNc3c(C(N)=O)c(-c4ccc(Oc5ccccc5)cc4)nn32)CC1,enzyme activity,inhibitor,,1 µM,inhibition,20%
CN1CCN(C(=O)c2ccc(NC(=O)Nc3ccc(N(C)c4ccnc(Nc5ccc(CS(C)(=O)=O)cc5)n4)cc3)cc2)CC1,binding,,competition with immobilised ligand,1 µM,remaining binding,18%
